Compounds with a hit are over-represented: about 4.9% of the library has one in this group of screens.
NPY Y1 blocker: antagonists of human neuropeptide Y receptor Y1; HEK293-CNG Y1 cells, membrane potential fluorescence; NPY at EC95, then isoproterenol; P25929; AID 1040; inhibition, % at 3.6 µM; 200,000 tested, 1% active;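 active = inhibition above the campaign mean inhibition of all tested compounds plus 3 SD, cut at about 20% in these data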;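 note: 0% = DMSO wells given NPY plus isoproterenol and 100% = isoproterenol alone without NPY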
Target sequence (P25929 whole entry, looked up): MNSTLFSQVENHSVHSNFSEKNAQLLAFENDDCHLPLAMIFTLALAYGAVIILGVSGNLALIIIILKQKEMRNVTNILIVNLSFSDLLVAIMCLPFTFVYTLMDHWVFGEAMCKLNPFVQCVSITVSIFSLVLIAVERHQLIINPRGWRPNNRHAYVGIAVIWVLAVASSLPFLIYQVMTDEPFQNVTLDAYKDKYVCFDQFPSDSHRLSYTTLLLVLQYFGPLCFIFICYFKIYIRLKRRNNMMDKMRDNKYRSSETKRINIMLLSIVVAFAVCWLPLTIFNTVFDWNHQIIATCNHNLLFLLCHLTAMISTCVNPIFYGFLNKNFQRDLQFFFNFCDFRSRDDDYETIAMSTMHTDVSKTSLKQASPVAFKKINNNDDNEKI
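Test system – HEK293 Y1/CNG channel cell line · Also added – NPY agonist 25 nM, then isoproterenol 1 µM plus Ro 20-1724 25 µM · Compound dosing – one concentration, 3.6 µM, in 0.4% DMSO · Schedule – compound incubation 1 h at room temperature, readout 45 min post-stimulation · Technique – fluorescence, membrane potential probe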
NPY Y2 blocker: blocks the human neuropeptide Y Y2 receptor; P49146; AID 793; inhibition, % at 2.7 µM; 140,000 tested, 0.99% active; NPY-Y2 expressing cells, antagonist mode; in the data active = inhibition above about 17%;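 note: 0% = vehicle with agonist challenge and 100% = reference antagonist with challenge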
RAM inhibit: yeast RAM network inhibition; inhibition, % at 50 µM; S. cerevisiae dse1pr::URA3 reporter, 5-FOA growth OD615, 2 d; analog-sensitive cbk1-as2 kinase mutant strain; AID 868; 190,000 tested, 1.8% active;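 active = inhibition above a set limit, 3 SD over mean compound inhibition, cut at about 8.4% in these data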;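 note: 0% = DMSO-only wells with no growth and 100% = 10 µM 1-NA-PP1 full growth; inhibition rescues growth on 5-FOA so higher OD means more RAM inhibition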
WT yeast gro inh: growth inhibition of WT yeast, mitochondrial fusion screen; 190,000 tested, 2.1% active; mitochondrial fusion phenotypic screen, WT strain; inhibition, % at 10 µM; in the data active = inhibition above about 58%; tested in S. cerevisiae
NPY1 pot ag: human NPY-Y1 potentiation or agonism, primary screen; NPY-Y1 expressing cells, potentiator/agonist activation; activation, % at 3.6 µM; 220,000 tested, 0.37% active; AID 1304; in the data active = activation above about 33%, passing the limit was not always enough;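 note: cells stimulated with NPY at EC10 then isoproterenol at EC100; 0% = low agonist plus stimulus and 100% = saturating agonist plus stimulus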
NPY2 pot ag: potentiates or activates human NPY-Y2 receptor; 220,000 tested, 0.45% active; cells expressing NPY-Y2, potentiator/agonist read-out; activation, % at 3.6 µM; in the data active = activation above about 27%;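 note: cells stimulated with NPY near EC25 plus isoproterenol at EC100; 0% = vehicle plus submaximal agonist and 100% = vehicle plus saturating agonist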
RAM 5-FOA: RAM network inhibitors in efflux-deficient yeast | 1,200 tested, under 10 active | S. cerevisiae efflux-deficient reporter strain, 5-FOA growth OD615, 2 days | shares compounds with RAM inhibit | max inhibition, % | AID 1305; call rule not given here;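 note: plate controls were vehicle for no effect and reference inhibitor for full effect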
Starred values were filed as active, the others as inactive; nt = no result shown.

SMILES	NPY Y1 blocker	NPY Y2 blocker	RAM inhibit	WT yeast gro inh	NPY1 pot ag	NPY2 pot ag	RAM 5-FOA
CCCCNC(=O)c1onc(CSc2ccc(C)c(C)c2)c1C(=O)O	15.3	12.7	5.6	-11.5	-49.0	-38.0	nt
S=C(Nc1ccc(Cl)cc1)NN1CCOCC1	1.9	-1.2	-0.1	-1.0	-0.1	-5.6	nt
COc1ccc(C/C(C)=N/Nc2nc(C)cc(=O)[nH]2)cc1	3.9	nt	-0.7	6.7	-8.1	-2.9	nt
CCOC(=O)c1oc2ccc(Br)cc2c1CSc1nnc(C)s1	7.4	2.2	17.4*	3.6	-17.3	-0.9	2.0
S=C(NCCN1CCCCC1)Nc1ccc(Br)cc1	nt	nt	nt	nt	7.0	3.7	nt
Nc1ccc(C(=O)OCc2nc3cc4ccccc4cc3[nH]2)cc1	-1.9	nt	2.2	12.3	-22.9	-4.7	nt
COCCNC(=O)/C(C#N)=C/c1ccc(-c2ccc(S(=O)(=O)N3CCOCC3)cc2)o1	2.4	0.9	3.3	2.1	-17.4	5.3	nt
CCSC1=N/C(=C\c2ccc(-c3ccccc3[N+](=O)[O-])o2)C(=O)S1	-1.9	4.4	14.2*	-7.2	-12.6	-0.1	2.9
Cc1ccc(C(=O)c2cc([N+](=O)[O-])ccc2N2CCOCC2)cc1C	6.6	2.8	1.4	-8.2	-3.1	-2.8	nt
CCOC(=O)C1=NN(c2ccccc2C)C2=NC(C)=C(C(=O)OC)C(c3cccc(OC)c3)N12 (configuration not stated)	9.9	15.1	22.7*	2.2	-6.4	-5.7	3.1
O=C(NCc1ccccc1)C1=C[C@@H](C2CC2)C[C@@H](OCc2ccc(CO)cc2)O1	0.1	nt	0.1	-8.1	-9.3	-4.9	nt
Cc1nc(Cc2ccc(OC(C)C)cc2)[nH]c(=O)c1CC(=O)O	0.0	nt	1.6	-9.2	-3.7	5.7	nt
CCOC(=O)Cc1csc(NC(=O)c2c(O)c3ccccc3n(CC(C)C)c2=O)n1	-3.0	1.4	13.2*	10.9	-7.6	0.3	3.1
O=C(Cc1ccccc1)Nc1scc(-c2ccccc2)c1C(=O)N1CCOCC1	-0.7	3.4	-0.9	7.0	14.5	-17.1	nt
CCCCN(CCCC)C1=Nc2ccccc2N/C1=C(/C#N)C(=O)OCC	8.2	4.3	16.1*	67.5*	0.1	-9.0	5.6
Cc1ccc(Nc2cc(C)nn2-c2nc(C)cc(=O)[nH]2)cc1	7.8	4.6	1.6	16.5	-53.5	-29.9	nt
CC1CCc2nc(NC(=O)Nc3ccc4c(c3)OCO4)sc2C1 (configuration not stated)	-5.8	2.7	22.8*	7.1	12.6	-7.4	1.9
COc1ccc(C)cc1N1C(=N)/C(=C2/Nc3ccccc3S2)C(c2ccccc2)C1=O (configuration not stated)	0.6	1.8	13.5*	84.1*	-9.6	-12.6	3.1
O=[N+]([O-])c1ccc(Sc2nccn2Cc2ccccc2)cc1	4.7	3.0	0.3	8.6	-33.2	-3.1	nt
COc1ccc(Cc2nc(-c3ccc(-n4cccc4)cc3)no2)cc1OC	1.4	15.8	12.0*	9.7	-8.1	-14.2	4.6
C=CCn1c(SCC(=O)Nc2ccccc2-c2ccccc2)nc2cc(C(=O)O)ccc2c1=O	3.7	nt	6.4	-17.8	14.1	10.0	nt
CCC(C)NS(=O)(=O)c1ccc(S(=O)(=O)N(CCc2ccc(OC)c(OC)c2)Cc2cccs2)cc1 (configuration not stated)	35.1*	31.1*	15.0*	19.4	-89.7	-25.1	2.2
O=C(CN(Cc1cccs1)C(=O)CSc1nnc(COc2ccccc2)o1)NC1CCCC1	5.9	-0.1	16.7*	12.0	-0.3	-13.1	1.5
CC(=O)NCCC(=O)N1CCc2c([nH]c3ccccc23)C1c1cccc(Cl)c1 (configuration not stated)	1.7	nt	1.4	6.2	-12.4	-3.6	nt
CCOC(=O)c1c(NC(=O)CN2CCCc3ccccc32)sc(C)c1C	0.3	4.2	13.6*	8.2	-19.5	8.7	3.0
SMILES	NPY Y1 blocker	NPY Y2 blocker	RAM inhibit	WT yeast gro inh	NPY1 pot ag	NPY2 pot ag	RAM 5-FOA
CCCCN1C(=O)/C(=C/C=C2\SCCN2C)SC1=S	-0.2	nt	12.7*	36.8	11.1	0.0	1.8
COCC(=O)NCCNc1nc2ccc(C)cc2cc1C	-0.3	3.0	1.1	-10.3	-17.9	-1.2	nt
COc1ccc(S(=O)(=O)N(Cc2ccccc2)Cc2nc(-c3ccccc3)no2)cc1	41.0*	21.3*	11.5*	4.4	-31.4	2.2	1.9
O=C(Nc1ccccc1Cc1ccccc1)c1oc2ccccc2c1COc1ccccc1	4.8	5.5	11.8*	7.0	-15.5	5.8	3.8
Cc1cccc(C)c1OCC(O)Cn1c2ccccc2c2ccccc21 (configuration not stated)	7.0	-2.9	15.2*	83.1*	-3.7	-3.8	6.8
Cn1nc(C(F)(F)F)c(/C=N/OC(=O)c2ccccc2Cl)c1SCc1ccccc1Cl	6.6	4.2	12.3*	7.3	10.3	-4.4	2.7
COc1ccc(-c2cc3cc(OC)c(OC)cc3c(C)n2)cc1	nt	nt	nt	nt	-3.3	-6.3	nt
COc1cc(/C=C2\C(=O)NN(c3ccc(C)cc3)C2=O)cc([N+](=O)[O-])c1O	-1.6	nt	0.7	9.4	-6.1	1.6	nt
COc1c(C)cc(C(=O)C2CCCN(C(=O)C3=C(C)OCCO3)C2)cc1C (configuration not stated)	4.6	nt	0.0	4.6	1.1	-11.7	nt
CCN1C(=O)C(CC(=O)Nc2ccc(OC)cc2)N(CCc2ccccc2)C1=S (configuration not stated)	-0.8	nt	2.5	-0.6	22.5	13.2	nt
CC(C)C(NC(=O)c1ccc(Br)cc1)C(=O)NC1=NCCS1 (configuration not stated)	-3.2	nt	1.2	20.9	-10.4	-10.5	nt
O=c1c(-c2ccnn2-c2ccccc2F)cnc2n1CCS2	4.6	0.8	2.2	14.8	5.4	15.3	nt
Cc1cccn2c(=O)c3cc(C#N)c(=N)n(CCN4CCOCC4)c3nc12	1.1	-1.7	-0.7	nt	-21.3	-6.8	nt
C=CCNC(=O)/C(C#N)=C/c1ccc(OS(=O)(=O)c2ccc(C)cc2)c(OC)c1	-3.5	1.9	15.4*	42.4	6.4	1.2	1.6
Clc1ccc(-c2nnc(CSc3nnc(-c4cccs4)o3)o2)cc1	0.6	9.3	13.2*	-2.3	20.6	5.6	2.3
CCCOc1ccc(/C=C2\SC(=S)N(CC3CCCO3)C2=O)cc1 (configuration not stated)	13.9	6.2	16.6*	17.5	-2.6	2.2	6.8
COc1ccccc1-c1ccc(SCc2ccc([N+](=O)[O-])cc2)nn1	4.4	nt	14.3*	26.0	-6.2	3.8	3.3
N#CCCCSc1nnc(-c2ccc(Cl)cc2)n1-c1ccccc1	0.3	5.7	15.4*	-0.7	11.6	7.7	1.5
CNS(=O)(=O)c1cccc(C(=O)OCc2csc(-c3ccccc3)n2)c1	-7.2	3.2	15.7*	-4.9	-18.2	-0.4	1.4
